Records with an inconclusive call do not appear.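 Rule for the calls, unless noted: active = cell viability at or below a set limit in both duplicate runs, the limit being the all-compound median minus 4 SD (cut at about 23% in these data, passing the limit was not always enough); inconclusive = no clear call, values can overlap the other calls; inactive = the rest.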
What was measured:
[1] = OD615 S. cerevisiae growth inhibition, permissive medium, pilot counter-assay, permissive growth control for S. cerevisiae lifespan shortening project (AID 705;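 active = growth inhibition above 25% in both replicates, a cutoff set 3 SD above the mean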); conditions: OD615, 24 h, at 10 µM, hits give high values
Outline: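 Material: engineered DeaD yeast; compound dosing: one dose 10 µM, DMSO 0.25% final; measure: yeast growth inhibition indicated by reduced 24 h OD615; detection: OD615 turbidity read; incubation: cells pre-grown 4 h, then 24 h compound exposure, 30 °C humidified; medium: permissive synthetic complete medium with raffinose and galactose carbon sources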

[2] = Restrictive medium S. cerevisiae growth inhibition, OD615, pilot screen of yeast lifespan reduction project, restrictive growth control (AID 706;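 active = growth inhibition above a set limit, 3 SD over mean compound inhibition, in both replicates, cut at about 43% in these data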;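 note: modified DeaD lifespan yeast strain shifted to restrictive glucose medium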); conditions: OD615, 48 h, at 10 µM, hits give high values
Outline: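 material = engineered S. cerevisiae DeaD strain | medium = glucose-based CSMM-D restrictive medium | times = 4 h pre-incubation, 48 h exposure at 30 °C | technique = OD615 absorbance reading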

[3] = viability gain of MRP-1-high H69AR cells under doxorubicin, pilot screen, MRP-1 activator project, CellTiter-Glo, duplicate (AID 807;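 active = viability increase at or above a cutoff of the median across tested compounds plus 3 SD, cut at about 8.5% in these data, passing the limit was not always enough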;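 note: compound pretreatment 18-22 h then 72 h combined with doxorubicin; 0% = doxorubicin alone and 100% = vehicle without doxorubicin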); conditions: H69AR viability with doxorubicin, CellTiter-Glo luminescence; at 10 µM; hits give high values
[4] = growth suppression of beta-catenin knockout HCT116, pilot screen, human colon tumor cells (AID 823); conditions: CellTiter-Glo, 60 h, at 10 µM, hits give low values;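 note: 0% = wells killed by 20 µM Hyamine and 100% = untreated DMSO cell wells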
[5] = growth suppression of PTEN-deleted HCT116, pilot screen, cell-based, HCT116 clonal line, CellTiter-Glo (AID 824;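 active = viability at or below 27.92% in each of two runs, the all-compound median minus 4 SD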;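 note: 0% = 20 µM Hyamine control and 100% = vehicle cell control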); conditions: 60 h, at 10 µM, hits give low values
[6] = inhibitors of the yeast RAM network, pilot screen, dse1pr::URA3 reporter, 5-FOA selection (AID 869;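 active = inhibition over a set limit, the all-compound mean plus 3 SD, in both replicate runs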;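 note: 0% = DMSO wells with no growth and 100% = 10 µM 1-NA-PP1 with full growth; RAM network block rescues cells from 5-FOA so hits raise OD615 growth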); conditions: S. cerevisiae dse1pr::URA3 5-FOA growth, OD615, 2 d; at 10 µM; hits give high values; strain carries analog-sensitive mutant Cbk1 kinase
[7] = RAM signaling pathway blockade in yeast – S. cerevisiae, Pdr1DBD-CYC8 efflux-inhibited sensitized strain, primary screen (AID 1298;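 active = RAM network inhibition above 8.4% in each of two replicates, 3 SD over the compound average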;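 note: 0% = DMSO untreated cells without growth and 100% = 10 µM 1-NA-PP1 full growth; higher means more yeast growth rescued from 5-FOA killing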); conditions: S. cerevisiae cbk1-as DSE1-URA3 strain, 5-FOA growth OD615, 2 d; at 50 µM; hits give high values

O=C(Cc1ccccc1)NCCn1ccc2ccccc21
inactive: growth inhibition [1] -10.7% | growth inhibition [2] -13.2% | viability increase [3] -1.79% | viability [4] 94.6% | viability [5] 88.8% | inhibition [6] 0.01% | RAM network inhibition [7] 3.55%

O=C1Nc2ccccc2C(O)(C(=O)NCc2ccco2)N1c1ccc(Cl)cc1 (configuration not stated)
inactive: growth inhibition [1] -7.58% | growth inhibition [2] -16.5% | viability increase [3] -4.11% | viability [4] 98.6% | viability [5] 94.5% | inhibition [6] 1.98% | RAM network inhibition [7] 4.83%

O=S(=O)(c1ccc(Br)cc1)N1CCN(c2cc(-c3ccccc3)nc3ncnn23)CC1
inactive: growth inhibition [1] -4.71% | growth inhibition [2] -15.6% | viability increase [3] -5.82% | viability [4] 61.9% | viability [5] 71.9% | inhibition [6] 2.37% | RAM network inhibition [7] 2.33%

CCOC(=O)C1=C(C)NC(C)=C(C(=O)OCC)C1C(=O)O
inactive: growth inhibition [1] -3.05% | growth inhibition [2] -4.22% | viability increase [3] -3.51% | viability [4] 93.5% | viability [5] 90% | inhibition [6] 0.265% | RAM network inhibition [7] 1.53%

CCn1c(CNC(=O)c2cccc(C)c2)nc2ccccc21
inactive: growth inhibition [1] -6.91% | growth inhibition [2] -5.74% | viability increase [3] -0.3% | viability [4] 99.6% | viability [5] 97.2% | inhibition [6] 2.5% | RAM network inhibition [7] 5%

CCOC(=O)N1CCN(c2ccc3nnnn3n2)CC1
inactive: growth inhibition [1] -4.75% | growth inhibition [2] 1.97% | viability increase [3] 0.77% | viability [4] 101% | viability [5] 101% | inhibition [6] 0.275% | RAM network inhibition [7] 0.43%

O=C(O)CCCC(=O)N1CCc2cc(S(=O)(=O)N3CCc4ccccc43)ccc21
inactive: growth inhibition [1] -2.29% | growth inhibition [2] -2.17% | viability increase [3] -0.98% | viability [4] 90.7% | viability [5] 91.8% | inhibition [6] 1.98% | RAM network inhibition [7] 1.3%

Cc1cc(C(=O)NCc2ccccc2)c(=O)[nH]c1C
inactive: growth inhibition [1] -15.4% | growth inhibition [2] -9.45% | viability increase [3] 0.83% | viability [4] 103% | viability [5] 90.3% | inhibition [6] 2.33% | RAM network inhibition [7] 0.52%

C(=N\n1cnnc1)/C1CCCCC1
inactive: growth inhibition [1] -4.95% | growth inhibition [2] -1.24% | viability increase [3] -2.8% | viability [4] 101% | viability [5] 98.4% | inhibition [6] 0.19% | RAM network inhibition [7] 6.93%

Cc1cccc(Nc2ncnc3nc[nH]c23)c1
inactive: growth inhibition [1] 3.02% | growth inhibition [2] 32.5% | viability increase [3] -1.96% | viability [4] 101% | viability [5] 97.6% | inhibition [6] 2.31% | RAM network inhibition [7] 3.11%

CCC(Sc1nc(C)cc(=O)[nH]1)C(=O)Nc1sc2c(c1C#N)CCCC2 (configuration not stated)
inactive: growth inhibition [1] -14% | growth inhibition [2] -12.3% | viability increase [3] -3.49% | viability [4] 92.9% | viability [5] 91.4% | inhibition [6] 2.01% | RAM network inhibition [7] 6.25%

O=C(Nc1nccs1)c1ccc(S(=O)(=O)N2CCCCC2)cc1
inactive: growth inhibition [1] -9.01% | growth inhibition [2] -1.44% | viability increase [3] 0.89% | viability [4] 94% | viability [5] 90% | inhibition [6] 1.73% | RAM network inhibition [7] 5.88%

COc1cccc(-c2nnc(SCC(=O)N3CC(C)CC(C)C3)o2)c1 (configuration not stated)
inactive: growth inhibition [1] -6.77% | growth inhibition [2] -0.75% | viability increase [3] -3.25% | viability [4] 98% | viability [5] 90.5% | inhibition [6] 0.535% | RAM network inhibition [7] 0.7%

CC1CCN(S(=O)(=O)c2ccc3c(c2)oc(=O)n3CC(=O)NCc2ccc3c(c2)OCO3)CC1
inactive: growth inhibition [1] -1.64% | growth inhibition [2] -15.8% | viability increase [3] 4.02% | viability [4] 81.4% | viability [5] 76.7% | inhibition [6] 3.27% | RAM network inhibition [7] 2.06%

CC(=O)NCc1nc2ccccc2n1Cc1ccccc1F
inactive: growth inhibition [1] -7.66% | growth inhibition [2] -15.8% | viability increase [3] -0.31% | viability [4] 108% | viability [5] 104% | inhibition [6] 3.39% | RAM network inhibition [7] 2.03%

Cc1ccc(N(CC(N)=O)C2SC(=O)N(C)C2=O)cc1 (configuration not stated)
inactive: growth inhibition [1] -11.9% | growth inhibition [2] -7.83% | viability increase [3] -2.96% | viability [4] 97.8% | viability [5] 102% | inhibition [6] 1.09% | RAM network inhibition [7] 3.14%

CC(C)(C)c1nc(CN2CCCCC2)cc(CN2CCCCC2)c1O
inactive: growth inhibition [1] -13.8% | growth inhibition [2] -12.6% | viability increase [3] -5.26% | viability [4] 70.8% | viability [5] 76.2% | inhibition [6] 0.505% | RAM network inhibition [7] 1.19%

CCOC(=O)NCCc1ccc(OC)cc1
inactive: growth inhibition [1] -4.17% | growth inhibition [2] 5.72% | viability increase [3] 1.36% | viability [4] 99.9% | viability [5] 95.8% | inhibition [6] 1.83% | RAM network inhibition [7] 0.56%

COC(=O)c1ccc(N2CCOCC2)c(NC(=O)Nc2cccc(OC)c2)c1
inactive: growth inhibition [1] -14.5% | growth inhibition [2] -8.03% | viability increase [3] -5.3% | viability [4] 84.4% | viability [5] 77.1% | inhibition [6] 1.09% | RAM network inhibition [7] 5.95%

COc1ccccc1-n1c2c(cc(C(=O)N3CCC(C)CC3)c1=O)C(=O)CC(C)(C)C2
inactive: growth inhibition [1] -21.2% | growth inhibition [2] -5.49% | viability increase [3] -0.6% | viability [4] 101% | viability [5] 90.7% | inhibition [6] 0.005% | RAM network inhibition [7] 4.67%

O=CN1CCN(C(C(=O)NC2CCCC2)c2ccc(Cl)cc2)CC1 (configuration not stated)
inactive: growth inhibition [1] -7.98% | growth inhibition [2] 4.62% | viability increase [3] -1.14% | viability [4] 86.2% | viability [5] 88.5% | inhibition [6] 0.795% | RAM network inhibition [7] 2.38%

COc1ccc2nc(NC(=O)C3COc4ccccc4O3)sc2c1 (configuration not stated)
inactive: growth inhibition [1] -5.73% | growth inhibition [2] -9.21% | viability increase [3] 2.25% | viability [4] 100% | viability [5] 91.7% | inhibition [6] 2.08% | RAM network inhibition [7] 2.86%

COc1ccccc1N1CCN(C(=O)C2CCN(S(=O)(=O)c3ccccc3)CC2)CC1
inactive: growth inhibition [1] -0.075% | growth inhibition [2] 2.96% | viability increase [3] -1.42% | viability [4] 92.6% | viability [5] 95.6% | inhibition [6] 1.07% | RAM network inhibition [7] 5.76%

O=C(CSc1nnc(-c2ccccc2)o1)Nc1ccccc1F
inactive: growth inhibition [1] -5.54% | growth inhibition [2] -2.1% | viability increase [3] -3.62% | viability [4] 37.7% | viability [5] 38% | inhibition [6] 2.13% | RAM network inhibition [7] 8.53%

Cc1noc(C)c1S(=O)(=O)NCc1ccc2c(c1)OCO2
inactive: growth inhibition [1] -1.3% | growth inhibition [2] -6.16% | viability increase [3] -1.12% | viability [4] 97.5% | viability [5] 93.6% | inhibition [6] 2.77% | RAM network inhibition [7] 0.27%

CCCCC(=O)Nc1ccc2c(c1)C(=O)NC2=O
inactive: growth inhibition [1] -2.94% | growth inhibition [2] -3.99% | viability increase [3] 0.07% | viability [4] 101% | viability [5] 94.5% | inhibition [6] 2.62% | RAM network inhibition [7] 2.45%

O=C(CC1c2ccccc2Oc2ccccc21)N1CCN(c2ccccn2)CC1
inactive: growth inhibition [1] -16.3% | growth inhibition [2] -10.3% | viability increase [3] -3.24% | viability [4] 71.6% | viability [5] 70.5% | inhibition [6] 1.08% | RAM network inhibition [7] 4.78%

COc1ccc2nc(NC(=O)c3ccc4ncsc4c3)sc2c1
inactive: growth inhibition [1] 0.465% | growth inhibition [2] 13% | viability increase [3] -3.84% | viability [4] 81.3% | viability [5] 82.5% | inhibition [6] 3.54% | RAM network inhibition [7] 8.79%

COc1ccc2c(c1)CCc1c(C(=O)NCc3ccc(F)cc3)noc1-2
inactive: growth inhibition [1] -8.49% | growth inhibition [2] -0.25% | viability increase [3] 1.03% | viability [4] 100% | viability [5] 103% | inhibition [6] 1.86% | RAM network inhibition [7] 4.87%

O=C(COc1ccccc1)Nc1ccc(S(=O)(=O)N2CCCC2)cc1
inactive: growth inhibition [1] -12.9% | growth inhibition [2] -12.5% | viability increase [3] -1.84% | viability [4] 99.5% | viability [5] 88.7% | inhibition [6] 2.33% | RAM network inhibition [7] 2.76%

Cn1cccc1Cc1nnc(SCC(=O)N2CCCC2)n1CCc1ccccc1
inactive: growth inhibition [1] 1.38% | growth inhibition [2] 16.7% | viability increase [3] -1.41% | viability [4] 103% | viability [5] 102% | inhibition [6] 0.04% | RAM network inhibition [7] 1.63%

Cn1c(=O)c2c(SCc3cccnc3)nc(CC(C)(C)C)nc2n(C)c1=O
inactive: growth inhibition [1] 0.2% | growth inhibition [2] -12% | viability increase [3] -6.27% | viability [4] 87.2% | viability [5] 80.9% | inhibition [6] 0.1% | RAM network inhibition [7] 3.24%

Cc1ccccc1NC(=O)CSc1[nH]c(=O)cc(C)c1C#N
inactive: growth inhibition [1] -1.3% | growth inhibition [2] 11.7% | viability increase [3] -0.42% | viability [4] 108% | viability [5] 101% | inhibition [6] 2.41% | RAM network inhibition [7] 1.7%

CCCC1(C(=O)O)NC(c2cccc(OC)c2O)C2C(=O)N(c3ccccc3)C(=O)C21 (configuration not stated)
inactive: growth inhibition [1] -0.085% | growth inhibition [2] -4.29% | viability increase [3] -0.36% | viability [4] 96.4% | viability [5] 97.4% | inhibition [6] 0.49% | RAM network inhibition [7] -0.78%

CCCC(=O)OCCNC(=O)c1cc2ccccc2oc1=O
inactive: growth inhibition [1] -4.39% | growth inhibition [2] 2.19% | viability increase [3] -0.74% | viability [4] 102% | viability [5] 90.2% | inhibition [6] 0.64% | RAM network inhibition [7] 2.41%

CC1CCC(NC(=O)Cn2cc3c(n2)CCCC3)CC1 (configuration not stated)
inactive: growth inhibition [1] -4.87% | growth inhibition [2] -6.18% | viability increase [3] 1.57% | viability [4] 110% | viability [5] 103% | inhibition [6] -0.485% | RAM network inhibition [7] 0.23%

— PubChem BioAssay
